CHOP UPR activ = apoptotic UPR (CHOP) activation | 330,000 compounds, 0.34% hits | CHO-CHOP luciferase reporter, luminescence; percent of tunicamycin response over DMSO baseline | AID 449763 | activation, % at 10 µM;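 active = at 10 µM dose, activation of 40% or more, normalized to positive control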
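Test system: CHO-CHOP cells, stable luciferase reporter of PERK-eIF2a-CHOP signalling | Quantity: 500 CHO-CHOP cells per well | Buffer or medium: F12 plus 10% serum | Compound dosing: 10 µM single point, 0.5% DMSO | Schedule: 6 h compound treatment, 37 °C | Signal: Luciferase luminescence | Control set: Tunicamycin high control, DMSO low control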
UPR XBP1 act = activators of adaptive arm of unfolded protein response (XBP1). CHO-XBP1 luciferase reporter, IRE1-XBP1 UPR activation, luminescence; percent of tunicamycin response, DMSO as zero. activation, % at 20 µM. 330,000 compounds, 0.33% hits. AID 463104;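 active = versus positive control, 20 µM dose yields 30% or more activation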
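Material: IRE1-XBP1 luciferase reporter CHO line / Quantity: one thousand reporter cells per well / Buffer or medium: F12 with 10% serum / Compound: 20 µM single concentration, DMSO 1% / Times: 6 h treatment, 37 °C / Detection: Steady-Glo luciferase glow luminescence, 10 min after reagent addition / Benchmarks: tunicamycin high, DMSO low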
aDG glyco act = alpha-DG glycosylation activation. Pro5-aDG cells, alpha-DG glycosylation AlphaScreen (IIH6); 0% Pro5, 100% B10-LARGE cell signal. activation, % at 10 µM. 360,000 compounds, 0.22% hits. AID 624168;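 active = activation of at least 8% versus controls, or a plate z-score of at least 8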;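 note: Pro5 are CHO cells carrying HIG-tagged alpha-DG that lacks glycosylation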
CHOP inh = blocks CHOP induction under ER stress; inhibition, % at 10 µM; AID 2732; 220,000 compounds, 3.8% hits; CHO-K1 CHOP-promoter luciferase, tunicamycin-induced, 15-18 h;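 active = compounds that reduced the stress-induced luciferase reporter signal by more than about 70% of percent inhibition, limit read from the data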
MPTP block = permeability transition pore inhibition; inhibition, % at 10 µM; isolated mouse mitochondria, Ca2+ swelling absorbance, 30 min; 360,000 compounds, 1.4% hits;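 active = inhibition of 50% or more, scaled per plate between neutral and stimulator controls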
NR3A LBD binder = modulates the human NR3A ligand-binding domain | NR3A LBD differential scanning fluorimetry, Tm shift; 0% = protein alone, 100% = glycine-bound protein | Tm shift relative to glycine control, % at 25 µM | 340,000 compounds, 2.5% hits | AID 1259313;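 active = melting temperature shift of at least 10% of the positive control shift, at one fixed dose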
CHOP UPR conf = confirmation of apoptotic unfolded protein response (CHOP) activators; activation, % at 10 µM; CHO-CHOP cells, CHOP-luciferase reporter luminescence; percent of tunicamycin response, DMSO as zero; AID 463112; 1,000 compounds, 64% hits; shares compounds with CHOP UPR activ; in the data active = activation above about 33%
UPR XBP1 confirm = confirmation of adaptive unfolded protein response (XBP1) activators; shares compounds with UPR XBP1 act; CHO-XBP1 IRE1-XBP1 luciferase reporter, luminescence; activation, % at 20 µM; 1,000 compounds, 63% hits; AID 485299;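 active = reporter signal at least 30% of the positive control's activation in two or more of four replicate wells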
Rh123 counter = Rhodamine 123 counter-screen of mitochondrial pore hits; inhibition, % at 10 µM; isolated mitochondria, membrane potential, Rhodamine 123 fluorescence; 5,000 compounds, 78% hits; shares compounds with MPTP block; in the data active = inhibition above about 22%
Hits are given with their value. Compounds with a hit are over-represented: about 5.6% of the library has one in this group of screens.

Cc1ccc(C[n+]2c(-c3ccc(C)cc3)cc(-c3ccc(C)cc3)cc2-c2ccc(C)cc2)cc1 was read as CHOP UPR activ 77, UPR XBP1 act 42, aDG glyco act inactive, MPTP block 93, NR3A LBD binder inactive, CHOP UPR conf 238, UPR XBP1 confirm inactive and Rh123 counter 116.
Screening C#C[C@]1(O)CC[C@H]2[C@@H]3CCC4=Cc5nc6nc7ccccc7n6cc5C[C@]4(C)[C@H]3CC[C@@]21C returned CHOP UPR activ inactive, UPR XBP1 act inactive, aDG glyco act inactive, MPTP block inactive and NR3A LBD binder inactive.
Screening CN(C)c1ccc(/C=C2\C(=O)NC(=O)N(Cc3ccc(F)cc3)C2=O)cc1 returned CHOP UPR activ inactive, UPR XBP1 act inactive, aDG glyco act inactive, CHOP inh inactive, MPTP block inactive and NR3A LBD binder inactive.
For CC1=C2C(=O)C3C(CC=C4CC(O)CCC43C)C2CCC12OC1CC(C)CNC1C2C (stereo not drawn) the results were CHOP UPR activ inactive, UPR XBP1 act inactive, aDG glyco act inactive, MPTP block inactive and NR3A LBD binder inactive.
NS(=O)(=O)c1ccc(N=Cc2c(O)n(C3CCCCC3)c(=O)n(C3CCCCC3)c2=O)cc1 was read as CHOP UPR activ inactive, UPR XBP1 act 46, aDG glyco act inactive, CHOP inh 112, MPTP block inactive, NR3A LBD binder 14 and UPR XBP1 confirm 40.
For N#Cc1ccc(NC(=O)CN2C(=O)NC3(CCCCCCC3)C2=O)cc1Cl the results were CHOP UPR activ inactive, UPR XBP1 act inactive, aDG glyco act inactive, MPTP block inactive and NR3A LBD binder inactive.
`O=C(N=Nc1c(O)[nH]c(=O)[nH]c1=O)C1COc2cc3ccccc3cc2O1` (stereo not drawn) gave CHOP UPR activ inactive, UPR XBP1 act inactive, aDG glyco act inactive, CHOP inh inactive, MPTP block inactive and NR3A LBD binder inactive.
CN(C)c1ccc(C=C2C(=O)NC(=O)NC2=O)cc1 was read as aDG glyco act inactive, MPTP block inactive and NR3A LBD binder inactive.
For C=CCn1c(O)c(C(CC)=NCC2CCCO2)c(=O)[nH]c1=O (stereo not drawn) the results were CHOP UPR activ inactive, UPR XBP1 act inactive, aDG glyco act inactive, CHOP inh inactive, MPTP block inactive and NR3A LBD binder inactive.
`O=C1NC(=O)N(Cc2ccc(F)cc2)C(=O)/C1=C/c1cccs1` gave CHOP UPR activ inactive, UPR XBP1 act 39, aDG glyco act inactive, CHOP inh inactive, MPTP block inactive, NR3A LBD binder inactive and UPR XBP1 confirm 40.
`CCCC[C@@H](C)C[C@@H](C)C(=O)N(C)[C@@H](CC(C)C)C(=O)N[C@H](C(=O)N(C)[C@H](C(=O)N1C[C@@H](O)C[C@H]1C(=O)N1C(=O)C=C[C@@H]1C)C(C)C)C(C)OC(C)=O` (stereo partly drawn) gave CHOP UPR activ 73, UPR XBP1 act 51, aDG glyco act inactive, MPTP block inactive, NR3A LBD binder inactive, CHOP UPR conf 46 and UPR XBP1 confirm 74.
CCCCCCn1c(O)c(C=NC2CCCCC2N)c(=O)[nH]c1=O (stereo not drawn) was read as CHOP UPR activ inactive, UPR XBP1 act 30, CHOP inh inactive, NR3A LBD binder inactive and UPR XBP1 confirm inactive.
Screening CN(C)c1ccc(/C=C/[N+](=O)[O-])cc1 returned CHOP UPR activ inactive, UPR XBP1 act 59, aDG glyco act inactive, CHOP inh inactive, MPTP block inactive, NR3A LBD binder inactive and UPR XBP1 confirm 33.
